Experimental data: ChEMBL document CHEMBL1687903, “Claurailas A-D, cytotoxic carbazole alkaloids from the roots of Clausena harmandiana” (J Nat Prod, 2011)

What was measured:
Vero = assay: Cytotoxicity against african green monkey Vero cells by green fluorescent protein microplate assay; type: cell-based; settings: Chlorocebus sabaeus
How it was run: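 Green fluorescent protein-based assay on Vero cells (African green monkey kidney), used as the normal-cell counterscreen, with ellipticine as reference substance. Activity reported as IC50 in μM.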

KB = assay: Cytotoxicity against human KB cells by resazurin microplate assay; type: functional, cell-based
How it was run: (§1)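 Resazurin microplate assay (REMA) on human epidermoid carcinoma KB and human small cell lung cancer NCI-H187 lines, with ellipticine as reference substance. Activity reported as IC50 in μM.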

NCI-H187 = assay: Cytotoxicity against human NCI-H187 by resazurin microplate assay; type: functional, cell-based; how it was run: as §1

Structure (SMILES) | IC50 (Vero) [µM] | IC50 (KB) [µM] | IC50 (NCI-H187) [µM]
COc1ccc2c(c1)[nH]c1c(OC)cc(C=O)cc12 [CLAURAILAS A] | > 200 | > 200 | 13.5
O=Cc1cc(O)c2[nH]c3ccccc3c2c1 [O-DEMETHYLMURRAYANINE] | 104 | 5.49 | 19.2
COc1ccc2c(c1)[nH]c1cc(OC)c(C(=O)O)cc12 [CLAUSINE K] | 178 | > 200 | 139
COc1ccc2c(c1)[nH]c1c(O)cc(C=O)cc12 | 180 | 10.7 | 10.4
COc1ccc2c(c1)[nH]c1cc(OC)c(C=O)cc12 [LANSINE] | > 200 | > 200 | 102
Cc1c2ccncc2c(C)c2c1[nH]c1ccccc12 [ELLIPTECINE] | 3.82 | – | 2.76
COC(=O)c1ccc2[nH]c3ccc4c(c3c2c1)C=CC(C)(C)O4 [CLAURAILAS C] | > 200 | > 200 | > 200
CC(C)=CCc1c(O)c(C=O)cc2c1[nH]c1cc(O)ccc12 [7-HYDROXYHEPTAPHYLLINE] | 41.2 | 27.9 | 14.6
C=CC(C)(C)c1c2c(c(OC)c3ccc(=O)oc13)C=CC(C)(C)O2 [DENTATIN] | > 200 | 114 | 45.4
Cc1cc2c([nH]c3ccccc32)c2c1OC(C)(C)C=C2 [GRINIMIBINE] | > 200 | 7.02 | 22.4
Cc1cc2c([nH]c3c(O)cccc32)c2c1OC(C)(C)C=C2 [CLAURAILAS B] | > 200 | > 200 | > 200
COC(=O)c1cc(O)c2[nH]c3ccccc3c2c1 [CLAUSINE E] | 152 | 108 | 94.6
COc1cc(C=O)cc2c1[nH]c1ccccc12 [MURRAYANINE] | > 200 | 72.2 | 11.5
C=CC(C)(C)c1c2c(c(O)c3ccc(=O)oc13)C=CC(C)(C)O2 [NORDENTATIN] | 56.4 | 20.6 | 11.8
COc1c2c(cc3oc(=O)ccc13)OC(C)(C)C=C2 [XANTHOXYLETIN] | > 200 | 133 | > 200
CC1(C)C=Cc2c(ccc3[nH]c4cc(O)c(C=O)cc4c23)O1 [CLAURAILAS D] | 29.4 | 30.6 | 7.54
CC(C)=CCc1c(O)c(C=O)cc2c1[nH]c1ccccc12 [HEPTAPHYLLINE] | 92.5 | 1.61 | 1.32
O=Cc1cc2c(cc1O)[nH]c1cc(O)ccc12 [CLAUSINE O] | 64.6 | 59.6 | 74.7
COc1ccc2c(c1)[nH]c1c(CC=C(C)C)c(O)c(C=O)cc12 | > 200 | 2.75 | 1.68
